Measurements reported in ChEMBL document CHEMBL4699605, “Synthesis and biological evaluation of novel flexible nucleoside analogues that inhibit flavivirus replication in vitro” (Bioorg Med Chem, 2020).
pEC50, pIC50: −log10 of the molar value.

Tests used:
dengue virus type 2 = test: Antiviral activity against DENV-2 infected in African green monkey Vero cells assessed as virus titer reduction incubated for 48 hrs by plaque assay; format: functional, organism-based
[1] = Inhibition of Dengue virus N-7 methyltransferase incubated for 15 mins followed by [methyl-3-H]-AdoMet addition and measured after 15 mins by microbeta counter method
[2] = Inhibition of Dengue virus 2'-O methyltransferase incubated for 15 mins followed by [methyl-3-H]-AdoMet addition and measured after 30 mins by microbeta counter method
Outline: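 DENV-3 2′-O-MTase (0.5 µM) in 40 mM Tris-HCl pH 7.5 and 5 mM DTT with 1 µM capped RNA GpppAC5 and 10 µM AdoMet containing [3H]AdoMet, 30 °C for 30 min. Stopped by 20-fold dilution in ice-cold 100 µM AdoHcy. RNA captured on DEAE filter, washed, and transferred radioactivity counted. Inhibitor serially diluted, points in triplicate; IC50 from logistic dose-response fit with slope factor.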

SMILES | pEC50 (dengue virus type 2) | pIC50 [1] | pIC50 [2]
C#C[C@@]1(O)[C@H](O)[C@@H](CO)O[C@H]1n1ccc2c(N)ncnc21 | 6.19 | – | –
Nc1ncnc2c1ncn2[C@@H]1O[C@H](C[C@@H](N)CC[C@H](N)C(=O)O)[C@@H](O)[C@H]1O [SINEFUNGIN] | – | 7.52 | 7.39
